Experimental data from ChEMBL document CHEMBL1134529, “4-Hydroxy-5,6-dihydropyrones as inhibitors of HIV protease: the effect of heterocyclic substituents at C-6 on antiviral potency and pharmacokinetic parameters” (J Med Chem, 2001).
“And” between values parts separate entries of the source, which are not always exact repeats. Equal values may be shown once.

Assays:
[1] = Toxicity measured in CEM cells in the absence of virus.; format: cell-based; details: human, CEM cells (CCRF-CEM); read-out: TC50 (the source's name)
[2] = target: Human immunodeficiency virus type 1 protease (Human immunodeficiency virus 1, UniProt Q72874); assay: HIV-1 protease inhibition.
In short: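 Affinity-purified HIV-1 protease (1.5 nM final) with 40 µM peptide substrate His-Lys-Ala-Arg-Val-Leu-(p-NO2-Phe)-Glu-Ala-Nle-Ser-NH2 and 1.0% DMSO. Buffer: 80 mM MES, 160 mM NaCl, 1.0 mM DTT, 1.0 mM EDTA, 0.1% PEG 8000, pH 6.2. Incubated 60 min at 37 °C, then quenched with TFA (2% final). Products separated by reverse-phase HPLC and read at 220 nm. Percent control derived from % conversion with vs without inhibitor; IC50 then determined.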

[3] = system: Human immunodeficiency virus 1; assay: Antiviral activity in HIV infected CEM cells as effective concentration at which 50% of the cells are protected from cytopathic effect.; format: functional, organism-based; details: Human immunodeficiency virus 1, CCRF-CEM
In short: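 HIV-IIIB-infected human lymphocyte-derived CEM cells. EC50 is the drug concentration at which 50% of cells are protected from HIV cytopathic effects. Testing was done at Southern Research Institute.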

[4] = Compound was evaluated for pharmacokinetic parameter, Cmax in rat at 25 mg/kg po; format: ADME, organism-based; set-up: dose 25 mg/kg, route oral; details: in vivo
[5] = compound was evaluated for pharmacokinetic parameter, half life period (T1/2); format: ADME, organism-based; details: in vivo
In short: (§1)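 Species-dependent dosing. Mice: 25 mg/kg po in 20% 0.1 N NaOH/80% 0.5% methylcellulose; values from a pool of five mice; plasma levels by HPLC. Rats: 10 mg/kg po by capsule or pH 7.4-buffered solution; average of two animals. Dogs: 10 mg/kg in saline (sodium salt) or pH 10-buffered 0.1 NaOH (free acid).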

[6] = compound was evaluated for pharmacokinetic parameter, Tmax; format: ADME, organism-based; details: in vivo; in short: as §1
[7] = Bioavailability; format: ADME, organism-based; details: eutheria, in vivo
In short: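 Dogs dosed at 10 mg/kg. Vehicle was either the sodium salt in normal saline or the free acid in 0.1 NaOH buffered to pH 10, depending on compound.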

[8] = Compound was evaluated for pharmacokinetic parameter, Tmax; format: ADME, organism-based; details: in vivo
[9] = Compound was evaluated for pharmacokinetic parameter, half life period (T1/2); format: ADME, organism-based; details: in vivo
[10] = Compound was evaluated for pharmacokinetic parameter, Cmax; format: ADME, organism-based; details: in vivo
[11] = Compound was evaluated for pharmacokinetic parameter, area under curve (AUC); format: ADME; set-up: unit not given here
[12] = compound was evaluated for pharmacokinetic parameter, area under curve (AUC); format: ADME; in short: as §1
[13] = Compound was evaluated for pharmacokinetic parameter, Cmax in rat at 10 mg/kg po; details: in vivo

| Structure (SMILES) | CC50 [1] | IC50 [2] | EC50 [3] | other results |
| --- | --- | --- | --- | --- |
| Cc1cc(SC2=C(O)O[C@@](CCc3ccsc3)(C(C)C)CC2=O)c(C(C)(C)C)cc1CO | 95 µM | 0.0115 µM | 14 µM |  |
| Cc1cc(SC2=C(O)O[C@](CCc3ccsc3)(C(C)C)CC2=O)c(C(C)(C)C)cc1CO | 91 µM | 0.00013 µM | 0.12 µM | Cmax [4]: 14.7 µM; T1/2 [5]: 690 min and 324 min; Tmax [6]: 30 min; bioavailability [7]: 88% |
| Cc1cc(SC2=C(O)OC(CCc3cscc3C)(C(C)C)CC2=O)c(C(C)(C)C)cc1CO (stereo not given) | 51 µM | 0.00041 µM | 0.26 µM |  |
| Cc1cc(SC2=C(O)O[C@](CCc3ccc(N)cc3)(C(C)C)CC2=O)c(C(C)(C)C)cc1CO | 210 µM | 0.00011 µM |  | Tmax [8]: 30 min; half-life [9]: 132 min; half-life [5]: 222 min; Cmax [10]: 26.5 µM; Tmax [6]: 30 min; bioavailability [7]: 33%; AUC [11]: 82 |
| Cc1cc(SC2=C(O)OC(CCc3cc[nH]n3)(C(C)C)CC2=O)c(C(C)(C)C)cc1CO (stereo not given) | 320 µM | 0.00028 µM | 5.6 µM |  |
| Cc1cc(SC2=C(O)OC(CCc3c[nH]cn3)(C(C)C)CC2=O)c(C(C)(C)C)cc1CO (stereo not given) | 200 µM | 0.07 µM | 89 µM |  |
| Cc1cc(SC2=C(O)OC(CCc3ccsc3)(C(C)C)CC2=O)c(C(C)(C)C)cc1CO (stereo not given) | 110 µM | 0.00017 µM | 0.3 µM | Tmax [8]: 30 min; AUC [12]: 21 µg/h/mL; half-life [9]: 210 min; half-life [5]: 564 min; Cmax [13]: 11.2 µM; Cmax [10]: 39.6 µM; Tmax [6]: 30 min; AUC [11]: 221 |
| Cc1cc(SC2=C(O)OC(CCc3ccncc3)(C(C)C)CC2=O)c(C(C)(C)C)cc1CO (stereo not given) | 296 µM | 0.0015 µM | 1.5 µM |  |
| Cc1cc(SC2=C(O)OC(CCc3ccc4[nH]ccc4c3)(C(C)C)CC2=O)c(C(C)(C)C)cc1CO (stereo not given) | 46 µM | 0.00098 µM | 0.68 µM |  |
| Cc1csc(CCC2(C(C)C)CC(=O)C(Sc3cc(C)c(CO)cc3C(C)(C)C)=C(O)O2)n1 (stereo not given) | 171 µM | 0.00045 µM | 0.8 µM |  |
| Cc1cc(SC2=C(O)OC(CCc3ccsc3CO)(C(C)C)CC2=O)c(C(C)(C)C)cc1CO (stereo not given) | 200 µM | 0.014 µM | 0.92 µM |  |
| Cc1cc(SC2=C(O)OC(CCc3c[nH]c4ccccc34)(C(C)C)CC2=O)c(C(C)(C)C)cc1CO (stereo not given) | 46 µM | 0.00072 µM | 0.37 µM |  |
| Cc1cc(SC2=C(O)OC(CCc3nc4ccccc4s3)(C(C)C)CC2=O)c(C(C)(C)C)cc1CO (stereo not given) | 62 µM | 0.0014 µM | 1.5 µM |  |
| O=c1cc(-c2ccccc2)oc(O)c1Sc1ccccc1 |  | 3 µM |  |  |
| Cc1cc(SC2=C(O)OC(CCc3ccco3)(C(C)C)CC2=O)c(C(C)(C)C)cc1CO (stereo not given) | 190 µM | 0.00078 µM | 0.75 µM |  |
| CC(=O)Nc1nc(CCC2(C(C)C)CC(=O)C(Sc3cc(C)c(CO)cc3C(C)(C)C)=C(O)O2)cs1 (stereo not given) | 210 µM | 0.018 µM | 23 µM |  |
| Cc1cc(SC2=C(O)OC(CCc3cncnc3)(C(C)C)CC2=O)c(C(C)(C)C)cc1CO (stereo not given) | > 200 µM | 0.017 µM | 1.2 µM |  |
| Cc1cc(SC2=C(O)OC(CCc3cccnc3)(C(C)C)CC2=O)c(C(C)(C)C)cc1CO (stereo not given) |  | 0.00094 µM |  | Tmax [8]: 30 min |
| Cc1cnc(CCC2(C(C)C)CC(=O)C(Sc3cc(C)c(CO)cc3C(C)(C)C)=C(O)O2)s1 (stereo not given) | 210 µM | 0.019 µM | 1.9 µM |  |
| Cc1cc(SC2=C(O)OC(CCc3csc(C(C)C)n3)(C(C)C)CC2=O)c(C(C)(C)C)cc1CO (stereo not given) | 91 µM | 0.0016 µM | 23 µM |  |

| Structure (SMILES) | CC50 [1] | IC50 [2] | EC50 [3] | other results |
| --- | --- | --- | --- | --- |
| Cc1cc(SC2=C(O)OC(CCc3cnc(N)nc3)(C(C)C)CC2=O)c(C(C)(C)C)cc1CO (stereo not given) | > 200 µM |  | 5.7 µM |  |
| Cc1cc(SC2=C(O)OC(CCc3scnc3C(C)C)(C(C)C)CC2=O)c(C(C)(C)C)cc1CO (stereo not given) | 102 µM | 0.0008 µM | 1.2 µM |  |
| Cc1cc(SC2=C(O)OC(CCc3ccccn3)(C(C)C)CC2=O)c(C(C)(C)C)cc1CO (stereo not given) | 249 µM | 0.0012 µM | 1.5 µM |  |
| Cc1cc(SC2=C(O)OC(CCc3nccs3)(C(C)C)CC2=O)c(C(C)(C)C)cc1CO (stereo not given) | 216 µM | 0.00057 µM | 0.7 µM | Tmax [8]: 30 min; AUC [12]: 10000 ng·h/mL; half-life [9]: 198 min; half-life [5]: 732 min; Cmax ([13]; read-out: Cmax): 2.7 µM; Cmax [10]: 33 µM; Tmax [6]: 15 min; AUC [11]: 132 |
| Cc1cc(SC2=C(O)OC(CCc3ccc(CO)s3)(C(C)C)CC2=O)c(C(C)(C)C)cc1CO (stereo not given) | 182 µM | 0.00058 µM | 2.5 µM |  |
| Cc1cc(SC2=C(O)OC(CCc3cccs3)(C(C)C)CC2=O)c(C(C)(C)C)cc1CO (stereo not given) | 81 µM | 0.00035 µM | 0.5 µM |  |
| Cc1cc(SC2=C(O)OC(CCc3cncs3)(C(C)C)CC2=O)c(C(C)(C)C)cc1CO (stereo not given) | 229 µM | 0.00024 µM | 1.9 µM |  |
| Cc1cc(SC2=C(O)OC(CCc3cscn3)(C(C)C)CC2=O)c(C(C)(C)C)cc1CO (stereo not given) | 141 µM | 0.0013 µM | 2.8 µM |  |
| Cc1nc(CCC2(C(C)C)CC(=O)C(Sc3cc(C)c(CO)cc3C(C)(C)C)=C(O)O2)cs1 (stereo not given) | 210 µM | 0.013 µM | 4.5 µM |  |
| Cc1cc(SC2=C(O)OC(CCc3scnc3C)(C(C)C)CC2=O)c(C(C)(C)C)cc1CO (stereo not given) | 164 µM |  | 0.37 µM | Cmax [13]: 0.77 µM; Tmax [6]: 15 min |
| Cc1cc(SC2=C(O)OC(CCc3csc(CO)c3)(C(C)C)CC2=O)c(C(C)(C)C)cc1CO (stereo not given) | 210 µM | 0.00019 µM | 18 µM |  |
| Cc1cc(SC2=C(O)OC(CCc3ncsc3C(C)C)(C(C)C)CC2=O)c(C(C)(C)C)cc1CO (stereo not given) | 52 µM | 0.0058 µM | 10 µM |  |
| Cc1cc(SC2=C(O)OC(CCc3nc(C(C)C)cs3)(C(C)C)CC2=O)c(C(C)(C)C)cc1CO (stereo not given) | 84 µM | 0.014 µM | 33 µM |  |
| Cc1cc(SC2=C(O)OC(CCc3ncsc3C)(C(C)C)CC2=O)c(C(C)(C)C)cc1CO (stereo not given) | 208 µM | 0.0013 µM | 1.8 µM |  |
| Cc1cc(SC2=C(O)OC(CCC3CCCO3)(C(C)C)CC2=O)c(C(C)(C)C)cc1CO (stereo not given) |  | 0.005 µM |  |  |
| Cc1cc(SC2=C(O)OC(CCc3ccoc3)(C(C)C)CC2=O)c(C(C)(C)C)cc1CO (stereo not given) | 199 µM | 0.00034 µM | 1 µM | Tmax [8]: 30 min; half-life [9]: 336 min; Cmax [10]: 54.4 µM; AUC [11]: 241 |
| Cc1cc(SC2=C(O)OC(CCc3sccc3C)(C(C)C)CC2=O)c(C(C)(C)C)cc1CO (stereo not given) | 80 µM |  | 0.28 µM |  |
| Cc1cc(SC2=C(O)OC(CCc3csc(N)n3)(C(C)C)CC2=O)c(C(C)(C)C)cc1CO (stereo not given) | > 200 µM | 0.00095 µM | 3.5 µM |  |
| Cc1cc(SC2=C(O)OC(CCc3ccc(N)cc3)(C(C)C)CC2=O)c(C(C)(C)C)cc1CO (racemic) | > 100 µM | 0.00043 µM | 0.5 µM | Tmax [8]: 30 min; half-life [9]: 132 min; Cmax [10]: 23 µM; AUC [11]: 42 |
